According to ChEMBL document CHEMBL1144659, “Structure-activity study of 2,3-benzodiazepin-4-ones noncompetitive AMPAR antagonists: identification of the 1-(4-amino-3-methylphenyl)-3,5-dihydro-7,8-ethylenedioxy-4H-2,3-benzodiazepin-4-one as neuroprotective agent” (Bioorg Med Chem, 2008):

Assays:
[1] = Antagonist activity at AMPA receptor in rat […] granule cells assessed as inhibition of kainate-induced calcium uptake after 30 mins; format: functional, cell-based; details: 0.5 h
Procedure, shortened: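 Primary rat cerebellar granule neurons, preincubated 30 min with compounds in BSS (pH 7.3), then exposed at room temperature to 100 µM kainate in BSS with 10 µM glycine, 0.5 mM dithiothreitol and 45Ca2+ for 10 min. Washed with ice-cold BSS containing 5 mM EGTA, lysed in 0.6% Triton X-100, radioactivity counted. IC50 representative of three experiments.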

[2] = Displacement of [3H]CP-526427 from AMPA receptor in Sprague-Dawley rat fore brain by radioligand binding assay
Procedure, shortened: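 Adult male Sprague-Dawley forebrain membranes at 0.5 mg protein/mL in 50 mM Tris·HCl pH 7.4. Compounds at various concentrations with 3 nM [3H]CP-526,427, 20 min at 30 °C. Filtration onto glass fiber filters, scintillation counting. Nonspecific binding taken with 10 µM unlabeled CP-526,427 or CP-465,022. Positive control was CP-465,022.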

Neuron = assay: Inhibition of kainate-induced C57BL/6N mouse hippocampal neurons excitotoxicity after 48 hrs by MTT assay; format: functional, tissue-based; details: Hippocampus
Procedure, shortened: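 E13 C57BL/6N mouse hippocampal cultures were given 30 µM kainate with the test compound at graded concentrations, in medium without glutamate. Exposure was 48 h at 37 °C. Viability was measured by MTT conversion (absorbance 570 nm), relative to untreated cells. IC50 values are representative of three independent experiments.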

[3] = Excitotoxicity against C57BL/6N mouse hippocampal neurons after 48 hrs by MTT assay; format: tissue-based; details: Neuron, Hippocampus
Procedure, shortened: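 Primary hippocampal cultures from E13 C57BL/6N mouse embryos were grown on poly-L-lysine in Neurobasal/B27/BDNF medium. At 7 DIV they were exposed to kainate (5–500 µM) for 48 h at 37 °C, 5% CO2. Viability was read by MTT (4 h, absorbance 570 nm) as % of untreated cells. Five–six experiments, each in duplicate.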

Row | Structure (SMILES) | IC50 [1] [µM] | IC50 [2] [µM] | IC50 (Neuron) [µM] | Activity (Neuron) | EC50 [3] [µM]
1 | Cc1cc(C2=NNC(=O)Cc3cc4c(cc32)OCO4)ccc1N | 2.5 | 6.3 |  |  | 
2 | CCC1C(=O)NN=C(c2ccc(N)cc2)c2cc3c(cc21)OCO3 (stereo not drawn) | 17.1 | 8.37 |  |  | 
3 | Cc1cc(C2=NNC(=O)C(C)c3cc4c(cc32)OCO4)ccc1N (stereo not drawn) | 18.8 | 9.62 |  |  | 
4 | Cc1cc(C2=NNC(=O)C(C)c3cc4c(cc32)OCCO4)ccc1N (stereo not drawn) | 1.23 | 4.5 |  |  | 
5 | Cc1cc(C2=NNC(=O)Cc3cc4c(cc32)OCCO4)ccc1N | 6.4 | 1.84 | 1.6 |  | 
6 | CNC(=O)N1N=C(c2ccc(N)cc2)c2cc3c(cc2CC1=O)OCO3 | 11 | 12 |  |  | 
7 | CC1C(=O)NN=C(c2ccc(N)c(Cl)c2)c2cc3c(cc21)OCCO3 (stereo not drawn) | 18 | 21.6 |  |  | 
8 | CC(=O)N1N=C(c2ccc(N)cc2)c2cc3c(cc2C[C@H]1C)OCO3 |  |  |  | Dose-dependent effect | 
9 | CC1C(=O)NN=C(c2ccc(N)cc2)c2cc3c(cc21)OCO3 (stereo not drawn) | 12 | 12.9 |  |  | 
10 | CCC1C(=O)NN=C(c2ccc(N)c(C)c2)c2cc3c(cc21)OCO3 (stereo not drawn) | 4.34 | 15.6 |  |  | 
11 | Cc1cc(C2=NNC(=O)Cc3cc4c(cc32)OCO4)cc(C)c1N | > 100 | > 100 |  |  | 
12 | CC1=NN=C(c2ccc(N)cc2)c2cc3c(cc2C1)OCO3 [GYKI-52466] | 22 | 12.6 | 10.8 |  | 
13 | CC1C(=O)NN=C(c2ccc(N)cc2)c2cc3c(cc21)OCCO3 (stereo not drawn) |  | 6.96 |  |  | 
14 | CNC(=O)N1N=C(c2ccc(N)cc2)c2cc3c(cc2C(C)C1=O)OCO3 (stereo not drawn) | 15.8 | 4.01 |  |  | 
15 | Cc1cc(C2=NNC(=O)Cc3cc4c(cc32)OCCO4)cc(C)c1N | > 100 | > 100 |  |  | 
16 | Nc1ccc(C2=NNC(=O)Cc3cc4c(cc32)OCO4)cc1 | 12 | 32 |  |  | 
17 | CNC(=O)N1N=C(c2ccc(N)cc2)c2cc3c(cc2CC1=O)OCCO3 | 5.4 | 7.78 |  |  | 
18 | COc1cc(C2=NNC(=O)Cc3cc4c(cc32)OCO4)ccc1N | 31 | > 100 |  |  | 
19 | CC1C(=O)NN=C(c2ccc(N)c(Cl)c2)c2cc3c(cc21)OCO3 (stereo not drawn) | 7 | 11.4 |  |  | 
20 | NS(=O)(=O)c1cccc2c1c([N+](=O)[O-])cc1nc(O)c(O)nc12 [NBQX] |  |  | 11.9 |  | 
21 | CNC(=O)N1N=C(c2ccc(N)cc2)c2cc3c(cc2C[C@H]1C)OCO3 |  |  |  | Dose-dependent effect | 
22 | Nc1ccc(C2=NNC(=O)Cc3cc4c(cc32)OCCO4)cc1Cl | 2 | 2.05 |  |  | 
23 | C=C(C)[C@H]1CN[C@H](C(=O)O)[C@H]1CC(=O)O [KAINIC ACID] |  |  |  |  | 17.3
24 | COc1cc(C2=NNC(=O)Cc3cc4c(cc32)OCCO4)ccc1N | 12 | 81.1 |  |  | 
25 | Nc1ccc(C2=NNC(=O)C(Cc3ccccc3)c3cc4c(cc32)OCO4)cc1 (stereo not drawn) |  | > 100 |  |  | 
26 | Nc1ccc(C2=NNC(=O)Cc3cc4c(cc32)OCCO4)cc1 | 2.9 | 9 |  |  | 
